Laboratory results as given in paper PMC3130141 (Archives of Drug Information, 2011).

What was measured:
[1] = Plasma pharmacokinetics, non-compartmental analysis; type: in vivo, human; conditions: for clearance / AUC(0-inf) / AUC(0-t) / Cmax / MRT / Vd / concentration at 24 h / half-life: human, plasma
Summary of the method: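 Plasma was sampled pre- and post-dose daily on days 1–8 of cycle 1 and on day 1 of cycle 2, after a 1-h iv infusion. Analysis was non-compartmental: Cmax by inspection; λz by log-linear terminal regression; AUC0–24h by linear trapezoidal rule, extrapolated to infinity via λz; CL as dose/AUC. Values are geometric mean (CV%) per cohort.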

[2] = system: Japanese patients with advanced solid tumors; assay: Dose-limiting toxicities and maximum tolerated dose during cycle 1; type: in vivo, human; conditions: dose escalation halted at 25 mg
Summary of the method: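 Open-label dose escalation in sequential cohorts at 10, 15, 20 or 25 mg, given as a 1-h iv infusion on days 1, 8 and 15 of 28-day cycles. DLT: grade 3/4 hemolysis, grade 4 hematologic toxicity, febrile grade 3/4 neutropenia, prolonged diarrhea or vomiting, or other grade 3/4 non-hematologic toxicity (CTCAE v3.0). MTD: highest dose with ≤1 of 6 evaluable patients having a cycle 1 DLT.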

[3] = system: Japanese patients with advanced solid tumors; assay: Efficacy: overall best response by RECIST version 1.0; type: in vivo, human
Summary of the method: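 Investigator-assessed overall best response by RECIST v1.0, with baseline imaging within 28 days before first dose. Re-imaging was on day 29 of cycles 1 and 2 and of subsequent odd-numbered cycles. […] Dosing was a 1-h iv infusion on days 1, 8 and 15 of 28-day cycles (10–25 mg cohorts). Results were summarized descriptively by dose group.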

[4] = system: Japanese patients with advanced solid tumors; assay: Adverse events by CTCAE version 3.0, Phase I dose-escalation study; type: in vivo, human
[5] = system: broad panel of solid and hematologic tumor cell lines; conditions: cited from earlier work
[6] = all doses 10-25 mg, 18 patients

Cc1ccc(C(=O)N(CCCN)C(c2nc3snc(C)c3c(=O)n2Cc2ccccc2)C(C)C)cc1 (centres unmarked) [AZD4877]
Dose proportionality of exposure ([1]; 10-25 mg): not fully dose proportional | clearance ([1]; intravenous, 25 mg): 325 to 373 mL/min | AUC(0-inf) ([1]; iv, 10 mg): 447 ng·h/mL | AUC(0-t) ([1]; iv, 10 mg): 234 ng·h/mL | Cmax ([1]; iv, 10 mg): 63.4 ng/mL | MRT ([1]; iv, 10 mg): 34.2 h | Vd ([1]; iv, 10 mg): 766 L | clearance ([1]; iv, 10 mg): 373 mL/min | concentration at 24 h ([1]; iv, 10 mg): 4.9 ng/mL | half-life ([1]; iv, 10 mg): 28.7 h | AUC(0-inf) ([1]; iv, 15 mg): 671 ng·h/mL | AUC(0-t) ([1]; iv, 15 mg): 424 ng·h/mL | Cmax ([1]; iv, 15 mg): 99.7 ng/mL | MRT ([1]; iv, 15 mg): 22.9 h | Vd ([1]; iv, 15 mg): 512 L | clearance ([1]; iv, 15 mg): 372 mL/min | concentration at 24 h ([1]; iv, 15 mg): 7.8 ng/mL | half-life ([1]; iv, 15 mg): 20.3 h | AUC(0-inf) ([1]; iv, 20 mg): 1430 ng·h/mL | AUC(0-t) ([1]; iv, 20 mg): 882 ng·h/mL | Cmax ([1]; iv, 20 mg): 218 ng/mL | MRT ([1]; iv, 20 mg): 22.4 h | Vd ([1]; iv, 20 mg): 314 L | clearance ([1]; iv, 20 mg): 233 mL/min | concentration at 24 h ([1]; iv, 20 mg): 14.9 ng/mL | half-life ([1]; iv, 20 mg): 21.3 h | AUC(0-inf) ([1]; iv, 25 mg): 1280 ng·h/mL | AUC(0-t) ([1]; iv, 25 mg): 838 ng·h/mL | Cmax ([1]; iv, 25 mg): 224 ng/mL | MRT ([1]; iv, 25 mg): 22.2 h | Vd ([1]; iv, 25 mg): 432 L | clearance ([1]; iv, 25 mg): 325 mL/min | concentration at 24 h ([1]; iv, 25 mg): 13.6 ng/mL | half-life ([1]; iv, 25 mg): 21.1 h | Maximum tolerated dose (MTD) [2]: not defined | Patients with complete or partial response ([3]; all doses): No patients | Patients with stable disease ≥8 weeks ([3]; all doses): five of 16 | Overall best response (RECIST) ([3]; all doses, stable disease defined as ≥8 weeks): stable disease | Duration of stable disease ([3]; patient with thymus cancer, 20 mg cohort): ≥ 12 weeks | Anorexia, patients with CTCAE grade ≥3 event ([4]; 10 mg (N = 3)): 0 N (%) | Any grade ≥3 event, patients with CTCAE grade ≥3 event ([4]; 10 mg (N = 3)): 0 N (%) | Constipation, CTCAE any grade, patients with AEs ([4]; 10 mg (N = 3)): 1 (33) N (%) | Constipation, patients with CTCAE grade ≥3 event ([4]; 10 mg (N = 3)): 0 N (%) | Diarrhea, CTCAE any grade, patients with AEs ([4]; 10 mg (N = 3)): 2 (67) N (%) | Dizziness, CTCAE any grade, patients with AEs ([4]; 10 mg (N = 3)): 2 (67) N (%) | Fatigue, CTCAE any grade, patients with AEs ([4]; 10 mg (N = 3)): 1 (33) N (%) | Fatigue, patients with CTCAE grade ≥3 event ([4]; 10 mg (N = 3)): 0 N (%) | Febrile neutropenia, patients with CTCAE grade ≥3 event ([4]; 10 mg (N = 3)): 0 N (%) | Insomnia, CTCAE any grade, patients with AEs ([4]; 10 mg (N = 3)): 1 (33) N (%) | Nasopharyngitis, CTCAE any grade, patients with AEs ([4]; 10 mg (N = 3)): 0 N (%) | Nausea, CTCAE any grade, patients with AEs ([4]; 10 mg (N = 3)): 2 (67) N (%) | Neutropenia, patients with CTCAE grade ≥3 event ([4]; 10 mg (N = 3)): 0 N (%) | Pyrexia, CTCAE any grade, patients with AEs ([4]; 10 mg (N = 3)): 0 N (%) | Rash, CTCAE any grade, patients with AEs ([4]; 10 mg (N = 3)): 0 N (%) | Urinary tract infection, patients with CTCAE grade ≥3 event ([4]; 10 mg (N = 3)): 0 N (%) | Anorexia, patients with CTCAE grade ≥3 event ([4]; 15 mg (N = 3)): 0 N (%) | Any grade ≥3 event, patients with CTCAE grade ≥3 event ([4]; 15 mg (N = 3)): 0 N (%) | Constipation, CTCAE any grade, patients with AEs ([4]; 15 mg (N = 3)): 0 N (%) | Constipation, patients with CTCAE grade ≥3 event ([4]; 15 mg (N = 3)): 0 N (%) | Diarrhea, CTCAE any grade, patients with AEs ([4]; 15 mg (N = 3)): 1 (33) N (%) | Dizziness, CTCAE any grade, patients with AEs ([4]; 15 mg (N = 3)): 0 N (%) | Fatigue, CTCAE any grade, patients with AEs ([4]; 15 mg (N = 3)): 1 (33) N (%) | Fatigue, patients with CTCAE grade ≥3 event ([4]; 15 mg (N = 3)): 0 N (%) | Febrile neutropenia, patients with CTCAE grade ≥3 event ([4]; 15 mg (N = 3)): 0 N (%) | Insomnia, CTCAE any grade, patients with AEs ([4]; 15 mg (N = 3)): 0 N (%) | Nasopharyngitis, CTCAE any grade, patients with AEs ([4]; 15 mg (N = 3)): 0 N (%) | Nausea, CTCAE any grade, patients with AEs ([4]; 15 mg (N = 3)): 1 (33) N (%) | Neutropenia, patients with CTCAE grade ≥3 event ([4]; 15 mg (N = 3)): 0 N (%) | Pyrexia, CTCAE any grade, patients with AEs ([4]; 15 mg (N = 3)): 3 (100) N (%) | Rash, CTCAE any grade, patients with AEs ([4]; 15 mg (N = 3)): 3 (100) N (%) | Urinary tract infection, patients with CTCAE grade ≥3 event ([4]; 15 mg (N = 3)): 0 N (%) | Anorexia, patients with CTCAE grade ≥3 event ([4]; 20 mg (N = 6)): 0 N (%) | Any grade ≥3 event, patients with CTCAE grade ≥3 event ([4]; 20 mg (N = 6)): 1 (17) N (%) | Constipation, CTCAE any grade, patients with AEs ([4]; 20 mg (N = 6)): 1 (17) N (%) | Constipation, patients with CTCAE grade ≥3 event ([4]; 20 mg (N = 6)): 0 N (%) | Diarrhea, CTCAE any grade, patients with AEs ([4]; 20 mg (N = 6)): 0 N (%) | Dizziness, CTCAE any grade, patients with AEs ([4]; 20 mg (N = 6)): 3 (50) N (%) | Fatigue, CTCAE any grade, patients with AEs ([4]; 20 mg (N = 6)): 2 (33) N (%) | Fatigue, patients with CTCAE grade ≥3 event ([4]; 20 mg (N = 6)): 0 N (%) | Febrile neutropenia, patients with CTCAE grade ≥3 event ([4]; 20 mg (N = 6)): 0 N (%) | Insomnia, CTCAE any grade, patients with AEs ([4]; 20 mg (N = 6)): 2 (33) N (%) | Nasopharyngitis, CTCAE any grade, patients with AEs ([4]; 20 mg (N = 6)): 2 (33) N (%) | Nausea, CTCAE any grade, patients with AEs ([4]; 20 mg (N = 6)): 1 (17) N (%) | Neutropenia, patients with CTCAE grade ≥3 event ([4]; 20 mg (N = 6)): 1 (17) N (%) | Pyrexia, CTCAE any grade, patients with AEs ([4]; 20 mg (N = 6)): 2 (33) N (%) | Rash, CTCAE any grade, patients with AEs ([4]; 20 mg (N = 6)): 2 (33) N (%) | Urinary tract infection, patients with CTCAE grade ≥3 event ([4]; 20 mg (N = 6)): 0 N (%) | Patients who withdrew from the study due to an AE ([4]; 20 mg dose cohort, grade 2 cystitis): one patient | Anorexia, patients with CTCAE grade ≥3 event ([4]; 25 mg (N = 6)): 1 (17) N (%) | Any grade ≥3 event, patients with CTCAE grade ≥3 event ([4]; 25 mg (N = 6)): 2 (33) N (%) | Constipation, CTCAE any grade, patients with AEs ([4]; 25 mg (N = 6)): 2 (33) N (%) | Constipation, patients with CTCAE grade ≥3 event ([4]; 25 mg (N = 6)): 1 (17) N (%) | Diarrhea, CTCAE any grade, patients with AEs ([4]; 25 mg (N = 6)): 2 (33) N (%) | Dizziness, CTCAE any grade, patients with AEs ([4]; 25 mg (N = 6)): 0 N (%) | Fatigue, CTCAE any grade, patients with AEs ([4]; 25 mg (N = 6)): 3 (50) N (%) | Fatigue, patients with CTCAE grade ≥3 event ([4]; 25 mg (N = 6)): 1 (17) N (%) | Febrile neutropenia, patients with CTCAE grade ≥3 event ([4]; 25 mg (N = 6)): 1 (17) N (%) | Insomnia, CTCAE any grade, patients with AEs ([4]; 25 mg (N = 6)): 1 (17) N (%) | Nasopharyngitis, CTCAE any grade, patients with AEs ([4]; 25 mg (N = 6)): 2 (33) N (%) | Nausea, CTCAE any grade, patients with AEs ([4]; 25 mg (N = 6)): 3 (50) N (%) | Neutropenia, patients with CTCAE grade ≥3 event ([4]; 25 mg (N = 6)): 0 N (%) | Pyrexia, CTCAE any grade, patients with AEs ([4]; 25 mg (N = 6)): 1 (17) N (%) | Rash, CTCAE any grade, patients with AEs ([4]; 25 mg (N = 6)): 0 N (%) | Urinary tract infection, patients with CTCAE grade ≥3 event ([4]; 25 mg (N = 6)): 1 (17) N (%) | Anorexia, patients with CTCAE grade ≥3 event ([4]; Total, all doses (N = 18)): 1 (6) N (%) | Any grade ≥3 event, patients with CTCAE grade ≥3 event ([4]; Total, all doses (N = 18)): 3 (17) N (%) | Constipation, CTCAE any grade, patients with AEs ([4]; Total, all doses (N = 18)): 4 (22) N (%) | Constipation, patients with CTCAE grade ≥3 event ([4]; Total, all doses (N = 18)): 1 (6) N (%) | Diarrhea, CTCAE any grade, patients with AEs ([4]; Total, all doses (N = 18)): 5 (28) N (%) | Dizziness, CTCAE any grade, patients with AEs ([4]; Total, all doses (N = 18)): 5 (28) N (%) | Fatigue, CTCAE any grade, patients with AEs ([4]; Total, all doses (N = 18)): 7 (39) N (%) | Fatigue, patients with CTCAE grade ≥3 event ([4]; Total, all doses (N = 18)): 1 (6) N (%) | Febrile neutropenia, patients with CTCAE grade ≥3 event ([4]; Total, all doses (N = 18)): 1 (6) N (%) | Insomnia, CTCAE any grade, patients with AEs ([4]; Total, all doses (N = 18)): 4 (22) N (%) | Nasopharyngitis, CTCAE any grade, patients with AEs ([4]; Total, all doses (N = 18)): 4 (22) N (%) | Nausea, CTCAE any grade, patients with AEs ([4]; Total, all doses (N = 18)): 7 (39) N (%) | Neutropenia, patients with CTCAE grade ≥3 event ([4]; Total, all doses (N = 18)): 1 (6) N (%) | Pyrexia, CTCAE any grade, patients with AEs ([4]; Total, all doses (N = 18)): 6 (33) N (%) | Rash, CTCAE any grade, patients with AEs ([4]; Total, all doses (N = 18)): 5 (28) N (%) | Urinary tract infection, patients with CTCAE grade ≥3 event ([4]; Total, all doses (N = 18)): 1 (6) N (%) | Deaths during the study ([4]; all doses 10-25 mg): no deaths | Patients reporting fatigue (AE) [4, 6]: 39% | Patients reporting nausea (AE) [4, 6]: 39% | Patients reporting pyrexia (AE) [4, 6]: 33% | Patients who experienced at least one AE [4, 6]: All patients | Patients who experienced CTCAE grade ≥3 events ([4]; all doses, 18 patients, one in 20 mg, two in 25 mg cohort): Three | Tolerability ([4]; doses up to 25 mg weekly): generally well tolerated | Growth of tumor cell lines [5]: inhibit growth
